The source of these data is ChEMBL document CHEMBL2150929, “Lipidated peptidomimetics with improved antimicrobial activity” (ACS Med Chem Lett, 2012).

Series [1] can be described thus: Toxicity in RBC assessed as hemolysis. The format is cell-based, Erythrocyte. The settings on record: for HC10: erythrocyte; for HC50: red blood cells (RBC). The gist of the method: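 Hemolysis of red blood cells measured over a concentration range. H10 and H50 are the concentrations giving 10% and 50% hemolysis.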
The subject of series [2] is Bacillus subtilis. Briefly: Antimicrobial activity against Bacillus subtilis BR151 after 24 hrs by broth micro-dilution method. The format is functional. The conditions noted are these: BR151, 24 h. (In general: Dilution methods test growth across graded concentrations, often in twofold steps.)
In series [3] the test system is Staphylococcus aureus. Briefly: Antimicrobial activity against methicillin-resistant Staphylococcus aureus ATCC 33592 after 24 hrs by broth micro-dilution method. The format is functional. The conditions noted are these: ATCC 33592, 24 h. The gist of the method: (§1)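 MIC read as the lowest concentration giving complete inhibition of bacterial growth after 24 h of incubation. Pexiganan and a linear α-AApeptide were run alongside as positive controls.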

The subject of series [4] is Enterococcus faecalis. Briefly: Antimicrobial activity against Vancomycin-resistant Enterococcus faecalis ATCC 700802 after 24 hrs by broth micro-dilution method. The format is functional. The settings on record: ATCC 700802, 24 h. The procedure, abridged: as §1
In series [5] the test system is Staphylococcus epidermidis. Nature of the series: Antimicrobial activity against methicillin-resistant Staphylococcus epidermidis RP62A after 24 hrs by broth micro-dilution method. In kind it is functional. The procedure, abridged: as §1
For series [6], the system named is Escherichia coli. Briefly: Antimicrobial activity against Escherichia coli JM109 after 24 hrs by broth micro-dilution method. In kind it is functional. The conditions noted are these: JM109, 24 h.
In series [7] the test system is Klebsiella pneumoniae. Briefly: Antimicrobial activity against Klebsiella pneumoniae ATCC 13383 after 24 hrs by broth micro-dilution method. The conditions noted are these: ATCC 13383, 24 h. In kind it is functional.
Series [8] has as its system Pseudomonas aeruginosa. Briefly: Antimicrobial activity against Pseudomonas aeruginosa ATCC 27853 after 24 hrs by broth micro-dilution method. The format is functional. The settings on record: ATCC 27853, 24 h.
Series [9] relates to Candida albicans. Nature of the series: Antimicrobial activity against Candida albicans ATCC 10231 after 48 hrs by broth micro-dilution method. In kind it is functional. The settings on record: ATCC 10231, 48 h.
In series [10] the test system is Escherichia coli. Nature of the series: Induction of membrane disruption in Escherichia coli JM109 at 10 ug/ml after 2 hrs by Propidium iodide-staining based fluorescence microscopy. The format is functional, organism-based. The gist of the method:
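E. coli exposed to 10 μg/mL for 2 h, then stained with DAPI, which labels all cells, and propidium iodide, which enters cells with damaged membranes. Red PI fluorescence imaged by fluorescence microscopy against untreated controls.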

In brackets after ≈: the same amount, converted by molar mass. Activity calls are given as the source filed them. The rule behind the calls is not given here. Where only a bound is given, the exact number is not on record here.

Regarding “H-GIGKFLKKAKKFGKAFVKILKK-NH2 [PEXIGANAN]”, the HC10 in [1] stood at 181 µg/mL. Further, in [1], the HC50 (in general, the concentration giving 50% haemolysis) came out at 495 µg/mL. For the same compound, the MIC (as a rule, the lowest concentration found to suppress growth) turned out to be 4 µg/mL in series [2]; 16 µg/mL in series [3]; 32 µg/mL in series [4]; 8 µg/mL in series [5]; 8 µg/mL in series [6]; 8 µg/mL in [7]. Further, the MIC stood at 8 µg/mL in series [8] and 124 µg/mL in [9].

As for `CCCCCCCCCCCCCCCC(=O)NCCN(C(C)=O)[C@@H](C)C(=O)NCCN(C(C)=O)[C@@H](C)C(=O)NCCN(C(=O)CCCN)[C@@H](Cc1ccccc1)C(=O)NCCN(C(=O)CCCN)[C@@H](Cc1ccccc1)C(=O)NCCN(C(=O)CCCN)[C@@H](Cc1ccccc1)C(N)=O`, the HC10 in series [1] worked out at 40 µg/mL. Moreover, the HC50 in [1] came out at 400 µg/mL. The MIC is 2 µg/mL (≈ 1.43 µM) in [2]; 4 µg/mL (≈ 2.87 µM) in series [3]; 4 µg/mL (≈ 2.87 µM) in [4]; 4 µg/mL (≈ 2.87 µM) in [5]; 30 µg/mL (≈ 21.5 µM) in [6]; 8 µg/mL (≈ 5.74 µM) in series [7]. The MIC in series [8] stood at 8 µg/mL (≈ 5.74 µM); in [9] it was 20 µg/mL (≈ 14.3 µM).

As for `CCCCCCCCCCCCCCCC(=O)NCCN(C(=O)CCc1ccccc1)[C@@H](CCCCN)C(=O)NCCN(C(=O)CCc1ccccc1)[C@@H](CCCCN)C(=O)NCCN(C(=O)CCc1ccccc1)[C@@H](CCCCN)C(N)=O`, in [1], the HC10 was 15 µg/mL. Besides, the HC50 in series [1] is 150 µg/mL. Besides, the MIC in series [2] was 2 µg/mL (≈ 1.72 µM); in series [3], 8 µg/mL (≈ 6.86 µM); in series [4] it was 10 µg/mL (≈ 8.58 µM); in series [5] it was 20 µg/mL (≈ 17.2 µM); in series [6], greater than 50 µg/mL; in series [7], greater than 50 µg/mL. Moreover, the MIC in series [8] and in series [9] was greater than 50 µg/mL in each case.

In the case of `CCCCCCCCCCCCCCCC(=O)NCCN(C(C)=O)[C@@H](C)C(=O)NCCN(C(C)=O)[C@@H](C)C(=O)NCCN(C(=O)CCCN)[C@@H](CCCCN)C(=O)NCCN(C(=O)CCCN)[C@@H](CCCCN)C(=O)NCCN(C(=O)CCCN)[C@@H](CCCCN)C(N)=O`, the HC10 in series [1] was found to be 100 µg/mL. The HC50 in series [1] is greater than 500 µg/mL. Also, the minimum inhibitory concentration (MIC) in [2] was found to be 4 µg/mL (≈ 2.99 µM); in [3], 8 µg/mL (≈ 5.98 µM); in series [4], 20 µg/mL (≈ 15 µM); in series [5], 10 µg/mL (≈ 7.48 µM); in series [6], 4 µg/mL (≈ 2.99 µM); in [7] it was 20 µg/mL (≈ 15 µM). For the same compound, the MIC in [8] and in series [9] was 10 µg/mL (≈ 7.48 µM) each time.

As to `CCCCCCCCCCCCCCCC(=O)NCCN(C(=O)CCc1ccccc1)[C@@H](CCCCN)C(=O)NCCN(C(=O)CCc1ccccc1)[C@@H](CCCCN)C(N)=O`, the HC10 in series [1] was greater than 500 µg/mL. Moreover, in series [1], the HC50 was greater than 500 µg/mL. Besides, the minimum inhibitory concentration (MIC) in series [2] is 4 µg/mL (≈ 4.64 µM); in [3], 8 µg/mL (≈ 9.28 µM); in series [4], 3 µg/mL (≈ 3.48 µM); in [5] it was 15 µg/mL (≈ 17.4 µM); in series [6], greater than 50 µg/mL; in series [7], greater than 50 µg/mL. For the same compound, the MIC in series [8] was greater than 50 µg/mL; in series [9] it was 2 µg/mL (≈ 2.32 µM).

Consider `CCCCCCCCCCCCCCCC(=O)NCCN(C(=O)CCC(C)C)[C@@H](CCCCN)C(=O)NCCN(C(=O)CCC(C)C)[C@@H](CCCCN)C(N)=O`, for which the HC10 in series [1] is greater than 500 µg/mL. The HC50 in series [1] was greater than 500 µg/mL. In addition, the MIC is 2 µg/mL (≈ 2.52 µM) in series [2]; 5 µg/mL (≈ 6.3 µM) in series [3]; 1 µg/mL (≈ 1.26 µM) in series [4]; 10 µg/mL (≈ 12.6 µM) in [5]; greater than 50 µg/mL in series [6]; greater than 50 µg/mL in series [7]. Further, the MIC in series [8] is greater than 50 µg/mL; in series [9], 2 µg/mL (≈ 2.52 µM).

In the case of `CCCCCCCCCCCCCCCC(=O)NCCN(C(=O)CCCN)[C@@H](Cc1ccccc1)C(=O)NCCN(C(=O)CCCN)[C@@H](Cc1ccccc1)C(=O)NCCN(C(=O)CCCN)[C@@H](Cc1ccccc1)C(=O)NCCN(C(=O)CCCN)[C@@H](Cc1ccccc1)C(=O)NCCN(C(=O)CCCN)[C@@H](Cc1ccccc1)C(N)=O`, the HC10 in series [1] was found to be 20 µg/mL. The HC50 in series [1] turned out to be 250 µg/mL. The MIC in series [2] is 4 µg/mL (≈ 2.45 µM); in [3] it was 8 µg/mL (≈ 4.9 µM); in [4] it was 4 µg/mL (≈ 2.45 µM); in [5], 10 µg/mL (≈ 6.13 µM); in series [6], 4 µg/mL (≈ 2.45 µM); in series [7] it was 8 µg/mL (≈ 4.9 µM). In addition, the MIC in series [8] came out at 12 µg/mL (≈ 7.35 µM); in series [9], 4 µg/mL (≈ 2.45 µM). The outcome in [10] was Active.

Regarding `CCCCCCCCCCCCCCCC(=O)NCCN(C(=O)CCCN)[C@@H](Cc1ccccc1)C(=O)NCCN(C(=O)CCCN)[C@@H](Cc1ccccc1)C(=O)NCCN(C(=O)CCCN)[C@@H](Cc1ccccc1)C(N)=O`, the HC10 in series [1] was 50 µg/mL. In addition, in series [1], the HC50 was found to be 300 µg/mL. For the same compound, the MIC in [2] is 2 µg/mL (≈ 1.85 µM); in [3], 4 µg/mL (≈ 3.7 µM); in series [4], 4 µg/mL (≈ 3.7 µM); in series [5] it was 8 µg/mL (≈ 7.4 µM); in [6], 8 µg/mL (≈ 7.4 µM); in series [7] it was greater than 50 µg/mL. The MIC in [8] was 20 µg/mL (≈ 18.5 µM); in series [9] it was 3 µg/mL (≈ 2.77 µM).
